In brackets after ≈: the same amount, converted by molar mass.
Experiments:
Type in all cases: functional
Staphylococcus aureus [1] = test: Ratio of MIC for vancomycin-intermediate Staphylococcus aureus isolate NJ992 in presence of 50% human serum to MIC for vancomycin-intermediate Staphylococcus aureus isolate NJ992
Summary of the method: (§1)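 Ratio of the broth microdilution MIC (5 × 10^5 CFU/ml, 24 h, 35°C, duplicate) measured in 50% heat-treated human serum/supplemented Mueller-Hinton broth to the MIC measured in supplemented broth alone.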

[2] = system: Staphylococcus haemolyticus; test: Antimicrobial activity against vancomycin-intermediate Staphylococcus haemolyticus after 24 hrs by microdilution method in presence of 50% human serum; settings: for MBC / MIC50 / MIC90: Staphylococcus haemolyticus, 24 h
Summary of the method: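 Broth microdilution MIC/MBC (5 × 10^5 CFU/ml, 24 h, 35°C, duplicate) in 50% heat-treated (56°C, 1 h), filtered human serum plus supplemented Mueller-Hinton broth, with final broth strength 25 for TD-1792 and 50 for daptomycin. MBC was taken by plating clear wells on BHI agar.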

Staphylococcus aureus [3] = test: Ratio of MIC for vancomycin-intermediate Staphylococcus aureus isolate MU50 in presence of 50% human serum to MIC for vancomycin-intermediate Staphylococcus aureus isolate MU50; summary of the method: as §1
[4] = system: Staphylococcus haemolyticus; test: Ratio of MIC for vancomycin-intermediate Staphylococcus haemolyticus in presence of 50% human serum to MIC for vancomycin-intermediate Staphylococcus haemolyticus; summary of the method: as §1
Staphylococcus aureus [5] = test: Antimicrobial activity against vancomycin-resistant Staphylococcus aureus isolate PA after 24 hrs by microdilution method
Summary of the method: (§2)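 Broth microdilution per CLSI, inoculum 5 × 10^5 CFU/ml, Mueller-Hinton broth with 12.5 μg/ml magnesium and 25 μg/ml calcium (SMHB). Daptomycin was instead tested in SMHB at physiologic calcium (final 1.1 to 1.3 mM). Incubation 24 h at 35°C; MIC read; run in duplicate. MBC from 5-μl samples of clear wells plated on BHI agar, 24 h at 35°C.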

Staphylococcus aureus [6] = test: Antimicrobial activity against vancomycin-resistant Staphylococcus aureus isolate NY after 24 hrs by microdilution method in presence of 50% human serum
Summary of the method: (§3)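 Broth microdilution per CLSI, inoculum 5 × 10^5 CFU/ml, 24 h at 35°C, in duplicate. Medium was 50% (vol/vol) human serum plus 50% broth, final 25 SMHB for TD-1792 and 50 SMHB for daptomycin. Serum was heated 56°C for 1 h and filtered through 0.8, 0.5 and 0.22 μm. MBC by plating clear wells on BHI agar.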

Staphylococcus aureus [7] = test: Antimicrobial activity against vancomycin-intermediate Staphylococcus aureus isolate MU50 assessed as bacterial count at 4 times MIC after 24 hrs by colony counting method
Summary of the method: (§4)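 24-h time-kill run in triplicate in supplemented Mueller-Hinton broth (12.5 μg/ml Mg, 25 μg/ml Ca), adjusted to 1.1–1.3 mM Ca for daptomycin. […] Samples were taken at 0, 1, 4, 8 and 24 h and counted on BHI agar after 24 h at 35°C. Value is log10 CFU/ml change from baseline at 24 h.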

Staphylococcus aureus [8] = test: Antimicrobial activity against vancomycin-intermediate Staphylococcus aureus isolate NJ992 assessed as bacterial count at 16 times MIC after 24 hrs by colony counting method in presence of 50% human serum
Summary of the method: (§5)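 Time-kill in triplicate, starting inoculum 5 × 10^6 CFU/ml from a mid-exponential culture. Medium was 50% heat-treated, filtered human serum plus 50% broth, final 25 SMHB for TD-1792 and 50 SMHB for daptomycin. Drug at multiples of MIC. Samples to 24 h were plated on BHI agar for 24 h at 35°C. Value is the log10 CFU/ml change from baseline at 24 h.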

Staphylococcus aureus [9] = test: Antimicrobial activity against vancomycin-intermediate Staphylococcus aureus isolate NJ992 after 24 hrs by microdilution method; settings: isolate NJ992, 24 h; summary of the method: as §2
Staphylococcus aureus [10] = test: Antimicrobial activity against vancomycin-intermediate Staphylococcus aureus isolate NJ992 assessed as bacterial count at 8 times MIC after 24 hrs by colony counting method; summary of the method: as §4
Staphylococcus aureus [11] = test: Antimicrobial activity against vancomycin-intermediate Staphylococcus aureus isolate MU50 assessed as bacterial count at 16 times MIC after 24 hrs by colony counting method
Summary of the method: (§6)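 Time-kill in triplicate. Mid-exponential culture (OD600 ~0.3) diluted in supplemented Mueller-Hinton broth to 5 × 10^6 CFU/ml. Daptomycin was run at physiologic calcium, 1.1 to 1.3 mM. […] Samples at 0, 1, 4, 8 and 24 h were diluted in cold saline or vacuum filtered, then spiral-plated on BHI agar for 24 h at 35°C. Value is the log10 CFU/ml change from baseline at 24 h.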

Staphylococcus aureus [12] = test: Antimicrobial activity against vancomycin-resistant Staphylococcus aureus isolate MI assessed as bacterial count at 16 times MIC after 24 hrs by colony counting method in presence of 50% human serum; summary of the method: as §5
Staphylococcus aureus [13] = test: Antimicrobial activity against vancomycin-resistant Staphylococcus aureus isolate MI after 24 hrs by microdilution method; summary of the method: as §2
[14] = system: Staphylococcus haemolyticus; test: Antimicrobial activity against vancomycin-intermediate Staphylococcus haemolyticus after 24 hrs by microdilution method; settings: for MBC / MIC50 / MIC90: Staphylococcus haemolyticus, 24 h
Summary of the method: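 CLSI broth microdilution in supplemented Mueller-Hinton broth (12.5 μg/ml Mg, 25 μg/ml Ca), with Ca adjusted to 1.1–1.3 mM for daptomycin. Inoculum was 5 × 10^5 CFU/ml, incubated 24 h at 35°C, done in duplicate. For MBC, clear wells were plated on BHI agar and read after 24 h at 35°C.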

Staphylococcus aureus [15] = test: Antimicrobial activity against vancomycin-intermediate Staphylococcus aureus after 24 hrs by microdilution method in presence of 50% human serum; settings: for MBC / MIC50 / MIC90: Staphylococcus aureus, 24 h; summary of the method: as §3
Staphylococcus aureus [16] = test: Antimicrobial activity against vancomycin-intermediate Staphylococcus aureus isolate MU50 after 24 hrs by microdilution method; settings: isolate MU50, 24 h; summary of the method: as §2
Staphylococcus aureus [17] = test: Antimicrobial activity against vancomycin-resistant Staphylococcus aureus isolate MI assessed as bacterial count at 4 times MIC after 24 hrs by colony counting method; summary of the method: as §6
Staphylococcus aureus [18] = test: Antimicrobial activity against vancomycin-resistant Staphylococcus aureus isolate NY after 24 hrs by microdilution method; summary of the method: as §2
Staphylococcus aureus [19] = test: Antimicrobial activity against vancomycin-intermediate Staphylococcus aureus isolate MU50 assessed as bacterial count at 8 times MIC after 24 hrs by colony counting method; summary of the method: as §4
Staphylococcus aureus [20] = test: Antimicrobial activity against vancomycin-resistant Staphylococcus aureus isolate PA assessed as bacterial count at 4 times MIC after 24 hrs by colony counting method; summary of the method: as §6
Staphylococcus aureus [21] = test: Antimicrobial activity against vancomycin-intermediate Staphylococcus aureus isolate NJ992 assessed as bacterial count at 8 times MIC after 24 hrs by colony counting method in presence of 50% human serum; summary of the method: as §5
Staphylococcus aureus [22] = test: Antimicrobial activity against vancomycin-intermediate Staphylococcus aureus isolate NJ992 assessed as bacterial count at 16 times MIC after 24 hrs by colony counting method; summary of the method: as §4
Staphylococcus aureus [23] = test: Antimicrobial activity against vancomycin-resistant Staphylococcus aureus isolate PA assessed as bacterial count at 8 times MIC after 24 hrs by colony counting method in presence of 50% human serum; summary of the method: as §5

## CN[C@H](CC(C)C)C(=O)N[C@H]1C(=O)N[C@@H](CC(N)=O)C(=O)N[C@H]2C(=O)N[C@H]3C(=O)N[C@H](C(=O)N[C@H](C(=O)NCCCO/N=C(\C(=O)N[C@@H]4C(=O)N5C(C(=O)[O-])=C(C[n+]6ccccc6)CS[C@H]45)c4nc(N)sc4Cl)c4cc(O)cc(O)c4-c4cc3ccc4O)[C@H](O)c3ccc(c(Cl)c3)Oc3cc2cc(c3O[C@@H]2O[C@H](CO)[C@@H](O)[C@H](O)[C@H]2O[C@H]2C[C@](C)(N)[C@H](O)[C@H](C)O2)Oc2ccc(cc2Cl)[C@H]1O
Staphylococcus aureus [1]
  Ratio: 4
[2]
  MBC50: 0.25 µg/mL
  MBC90: 0.5 µg/mL
  MBC: 0.03 µg/mL
  MIC50: 0.25 µg/mL
  MIC90: 0.5 µg/mL
Staphylococcus aureus [3]
  Ratio: 2
[4]
  Ratio: 2
Staphylococcus aureus [5]
  MBC: 0.125 µg/mL (≈ 0.063 µM)
  MIC: 0.03 µg/mL (≈ 0.0151 µM)
Staphylococcus aureus [6]
  MBC: 0.5 µg/mL
  MIC: 0.25 µg/mL
Staphylococcus aureus [7]
  log10CFU/ml: 3.77
Staphylococcus aureus [8]
  log10CFU/ml: 4.76
Staphylococcus aureus [9]
  MBC: 0.06 µg/mL (≈ 0.0303 µM)
  MIC: 0.06 µg/mL (≈ 0.0303 µM)
Staphylococcus aureus [10]
  log10CFU/ml: 4.48
Staphylococcus aureus [11]
  log10CFU/ml: 4.94
Staphylococcus aureus [12]
  log10CFU/ml: 4.11
Staphylococcus aureus [13]
  MBC: 0.5 µg/mL (≈ 0.252 µM)
  MIC: 0.25 µg/mL (≈ 0.126 µM)
[14]
  MBC50: 0.06 µg/mL (≈ 0.0303 µM)
  MBC90: 0.125 µg/mL (≈ 0.063 µM)
  MBC: 0.015 µg/mL (≈ 0.00756 µM)
  MIC50: 0.06 µg/mL (≈ 0.0303 µM)
  MIC90: 0.125 µg/mL (≈ 0.063 µM)
Staphylococcus aureus [15]
  MBC50: 0.25 µg/mL
  MBC90: 0.5 µg/mL
  MBC: 0.03 µg/mL
  MIC50: 0.25 µg/mL
  MIC90: 0.5 µg/mL
Staphylococcus aureus [16]
  MBC: 0.03 µg/mL (≈ 0.0151 µM)
  MIC: 0.03 µg/mL (≈ 0.0151 µM)
Staphylococcus aureus [17]
  log10CFU/ml: 2.95
Staphylococcus aureus [18]
  MBC: 0.06 µg/mL (≈ 0.0303 µM)
  MIC: 0.03 µg/mL (≈ 0.0151 µM)
Staphylococcus aureus [19]
  log10CFU/ml: 4.33
Staphylococcus aureus [20]
  log10CFU/ml: 4.06
Staphylococcus aureus [21]
  log10CFU/ml: 4.09
Staphylococcus aureus [22]
  log10CFU/ml: 4.94
Staphylococcus aureus [23]
  log10CFU/ml: 4.65

## CCCCCCCCCC(=O)N[C@@H](Cc1c[nH]c2ccccc12)C(=O)N[C@H](CC(N)=O)C(=O)N[C@@H](CC(=O)O)C(=O)N[C@@H]1C(=O)NCC(=O)N[C@@H](CCCN)C(=O)N[C@@H](CC(=O)O)C(=O)N[C@H](C)C(=O)N[C@@H](CC(=O)O)C(=O)NCC(=O)N[C@H](CO)C(=O)N[C@@H]([C@H](C)CC(=O)O)C(=O)N[C@@H](CC(=O)c2ccccc2N)C(=O)O[C@@H]1C
Staphylococcus aureus [1]
  Ratio: 2
[2]
  MBC50: 4 µg/mL
  MBC90: 8 µg/mL
  MBC: 1 µg/mL
  MIC50: 1 µg/mL
  MIC90: 4 µg/mL
Staphylococcus aureus [3]
  Ratio: 2
[4]
  Ratio: 2
Staphylococcus aureus [5]
  MBC: 0.25 µg/mL (≈ 0.154 µM)
  MIC: 0.25 µg/mL (≈ 0.154 µM)
Staphylococcus aureus [6]
  MBC: 0.25 µg/mL
  MIC: 0.25 µg/mL
Staphylococcus aureus [7]
  log10CFU/ml: 3.02
Staphylococcus aureus [8]
  log10CFU/ml: 5.03
Staphylococcus aureus [9]
  MBC: 1 µg/mL (≈ 0.617 µM)
  MIC: 1 µg/mL (≈ 0.617 µM)
Staphylococcus aureus [10]
  log10CFU/ml: 3.86
Staphylococcus aureus [11]
  log10CFU/ml: 5.12
Staphylococcus aureus [12]
  log10CFU/ml: 4.6
Staphylococcus aureus [13]
  MBC: 0.25 µg/mL (≈ 0.154 µM)
  MIC: 0.25 µg/mL (≈ 0.154 µM)
[14]
  MBC50: 1 µg/mL (≈ 0.617 µM)
  MBC90: 2 µg/mL (≈ 1.23 µM)
  MBC: 0.25 µg/mL (≈ 0.154 µM)
  MIC50: 1 µg/mL (≈ 0.617 µM)
  MIC90: 1 µg/mL (≈ 0.617 µM)
Staphylococcus aureus [15]
  MBC50: 4 µg/mL
  MBC90: 8 µg/mL
  MBC: 1 µg/mL
  MIC50: 1 µg/mL
  MIC90: 4 µg/mL
Staphylococcus aureus [16]
  MBC: 1 µg/mL (≈ 0.617 µM)
  MIC: 1 µg/mL (≈ 0.617 µM)
Staphylococcus aureus [17]
  log10CFU/ml: 4.59
Staphylococcus aureus [18]
  MBC: 0.125 µg/mL (≈ 0.0771 µM)
  MIC: 0.125 µg/mL (≈ 0.0771 µM)
Staphylococcus aureus [19]
  log10CFU/ml: 4.82
Staphylococcus aureus [20]
  log10CFU/ml: 3.33
Staphylococcus aureus [21]
  log10CFU/ml: 5.01
Staphylococcus aureus [22]
  log10CFU/ml: 4.68
Staphylococcus aureus [23]
  log10CFU/ml: 5.11

— ChEMBL document CHEMBL1687766, “In vitro activity of the new multivalent glycopeptide-cephalosporin antibiotic TD-1792 against vancomycin-nonsusceptible Staphylococcus isolates” (Antimicrob Agents Chemother, 2010)
